Laboratory results as given in ChEMBL document CHEMBL1150363, “Synthesis, ligand-receptor modeling studies and pharmacological evaluation of novel 4-modified-2-aryl-1,2,4-triazolo[4,3-a]quinoxalin-1-one derivatives as potent and selective human A3 adenosine receptor antagonists” (Bioorg Med Chem, 2008).
The source made the active and inactive calls. No cut-off for these calls is given here.

Columns and labels:
Adenosine receptor A3 [1] = biological target: T1, Adenosine receptor A3 (Homo sapiens, UniProt P0DMS8); assay: Displacement of [125I]AB-MECA from human cloned adenosine A3 receptor expressed in CHO cells; format: cell-based
T1 sequence (P0DMS8 whole entry): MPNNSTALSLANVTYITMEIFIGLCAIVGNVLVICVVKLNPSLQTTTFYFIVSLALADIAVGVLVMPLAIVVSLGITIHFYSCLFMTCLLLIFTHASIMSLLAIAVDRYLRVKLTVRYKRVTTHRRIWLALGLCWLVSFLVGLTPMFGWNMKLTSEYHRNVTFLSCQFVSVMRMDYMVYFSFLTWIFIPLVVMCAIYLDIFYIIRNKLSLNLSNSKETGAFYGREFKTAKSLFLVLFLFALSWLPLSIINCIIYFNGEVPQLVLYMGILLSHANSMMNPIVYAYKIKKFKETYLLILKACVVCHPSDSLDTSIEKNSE
Summary of the method: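 CHO cells stably expressing hA3. IC50 by non-linear regression over five displacer concentrations in triplicate, converted to Ki by Cheng-Prusoff. Ki values are means of four assays.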

Adenosine receptor A2a = Adenosine receptor A2a (Homo sapiens, UniProt P29274); assay: Displacement of [125I]NECA from human adenosine A2A receptor expressed in CHO cells at 10uM; format: cell-based; conditions: in the assay text read “[3H]NECA” for “[125I]NECA”
Chain of Adenosine receptor A2a (P29274 whole entry): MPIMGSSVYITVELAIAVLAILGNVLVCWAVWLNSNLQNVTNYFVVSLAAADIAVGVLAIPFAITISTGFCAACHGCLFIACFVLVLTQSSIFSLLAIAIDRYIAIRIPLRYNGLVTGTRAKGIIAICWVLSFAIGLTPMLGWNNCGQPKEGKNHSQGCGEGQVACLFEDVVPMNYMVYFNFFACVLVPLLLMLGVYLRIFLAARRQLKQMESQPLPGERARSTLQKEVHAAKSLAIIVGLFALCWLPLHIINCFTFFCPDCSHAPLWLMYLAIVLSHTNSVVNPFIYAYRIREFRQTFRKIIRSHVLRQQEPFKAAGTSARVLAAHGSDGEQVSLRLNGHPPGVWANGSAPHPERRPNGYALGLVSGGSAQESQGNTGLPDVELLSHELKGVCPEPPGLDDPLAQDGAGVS
Summary of the method: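 hA2A stably expressed in CHO cells. Radioligand [3H]NECA (Kd 30 nM). Percentage inhibition of specific binding measured at 10 µM.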

Bos taurus = species: Bos taurus; assay: Displacement of [3H]CGS21680 from adenosine A2A receptor in bovine brain membrane at 10 uM; format: cell membranes
Summary of the method: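 Bovine striatal membranes, [3H]CGS 21680 (Kd 14 nM). Five displacer concentrations in triplicate, non-linear regression IC50, Cheng-Prusoff Ki, four assays. Single-point data are % inhibition at 10 µM.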

Adenosine receptor A3 [2] = biological target: T1, Adenosine receptor A3; assay: Antagonist activity at human […] expressed in CHO cells assessed as inhibition of NECA-induced cAMP accumulation; format: functional, cell-based
Summary of the method: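 hA3-transfected CHO cells (~60,000/well, 48 h) preincubated 15 min at 37 °C with Ro 20-1724 (20 µM) and adenosine deaminase (1 U/mL). Compound (1 nM–10 µM, 15 min) added, then 100 nM NECA against 1 µM forskolin-stimulated cAMP. Stopped with 0.4 N HCl. cAMP measured by [3H]cAMP competitive binding-protein assay. Sigmoid non-linear regression; three separate experiments.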

[3] = biological target: T2, Adenosine receptor A3 (Rattus norvegicus) (UniProt P28647); assay: Displacement of [3H](R)-PIA from adenosine A3 receptor in Wistar rat testis membrane at 1 uM; format: cell membranes
T2 sequence (whole entry): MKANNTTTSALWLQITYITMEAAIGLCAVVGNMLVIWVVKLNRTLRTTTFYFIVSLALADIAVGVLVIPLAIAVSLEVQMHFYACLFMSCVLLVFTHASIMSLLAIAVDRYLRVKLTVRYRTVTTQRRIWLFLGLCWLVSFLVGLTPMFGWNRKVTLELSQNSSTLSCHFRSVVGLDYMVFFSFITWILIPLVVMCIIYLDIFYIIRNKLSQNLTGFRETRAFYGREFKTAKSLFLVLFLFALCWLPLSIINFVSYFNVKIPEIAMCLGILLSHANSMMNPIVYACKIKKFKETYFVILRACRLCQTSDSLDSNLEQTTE
Summary of the method: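 Wistar rat testis membranes (0.1–0.2 mg protein) with 4 nM [3H](R)-PIA in 50 mM Tris/HCl pH 7.4, 1 mM EDTA, 10 mM MgCl2, plus 150 nM DPCPX to block A1 sites. Nonspecific binding defined with 15 µM (R)-PIA. Filtration, then scintillation counting. Percent inhibition at 1 µM.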

Adenosine receptor A1 [4] = biological target: T3, Adenosine receptor A1 (Rattus norvegicus, UniProt P25099); assay: Displacement of [3H]DPCPX from adenosine A1 receptor in Wistar rat cerebral cortex; format: tissue-based
T3 sequence (P25099 whole entry): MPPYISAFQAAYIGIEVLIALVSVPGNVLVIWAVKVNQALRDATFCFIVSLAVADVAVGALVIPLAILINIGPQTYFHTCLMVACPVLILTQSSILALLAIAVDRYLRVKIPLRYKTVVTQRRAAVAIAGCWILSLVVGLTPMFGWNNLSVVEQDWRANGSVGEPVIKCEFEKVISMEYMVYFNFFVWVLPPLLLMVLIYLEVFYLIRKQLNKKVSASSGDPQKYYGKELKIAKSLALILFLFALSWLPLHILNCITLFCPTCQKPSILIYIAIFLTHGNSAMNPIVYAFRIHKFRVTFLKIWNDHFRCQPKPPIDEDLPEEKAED

Rattus norvegicus [5] = species: Rattus norvegicus; assay: Inhibition of anoxic depolarization in Wistar rat cerebral ischemia model at 10 nM treated after 7 mins of oxygen and glucose deprivation; format: functional
Summary of the method: (§1)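 Rat hippocampal slices (400 µm), submerged and superfused with oxygenated aCSF at 30–32 °C. OGD made with glucose-free, N2-gassed aCSF for 7 or 30 min. Drug applied 15 min before, during and 5 min after OGD; 10 nM, with 0.5 nM–1 µM tested in 30-min runs. Anoxic depolarization recorded in CA1 as negative d.c. shift, with peak time from OGD onset. Means ± SEM; unpaired two-tailed t test.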

Rattus norvegicus [6] = species: Rattus norvegicus; assay: Inhibition of fEPSP amplitude in Wistar rat cerebral ischemia model at 10 nM treated after 7 mins of oxygen and glucose deprivation; format: functional
Summary of the method: (§2)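 Rat hippocampal slices, CA1 stratum radiatum fEPSP evoked by 80 µs, 0.066 Hz pulses at 30–32 °C. Drug (10 nM) given 15 min before, during and 5 min after 7-min OGD (glucose-free aCSF, 95% N2–5% CO2). Amplitude expressed as % of baseline, with recovery assessed after reperfusion in oxygenated glucose aCSF. Means ± SEM.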

Rattus norvegicus [7] = species: Rattus norvegicus; assay: Effect on fEPSP amplitude under normoxic condition in Wistar rat cerebral ischemia model treated before 15 mins of oxygen and glucose deprivation; format: functional; summary of the method: as §2
Rattus norvegicus [8] = species: Rattus norvegicus; assay: Effect on fEPSP amplitude under normoxic condition in Wistar rat cerebral ischemia model treated during oxygen and glucose deprivation; format: functional; summary of the method: as §2
Rattus norvegicus [9] = species: Rattus norvegicus; assay: Effect on fEPSP amplitude under normoxic condition in Wistar rat cerebral ischemia model treated after 5 mins of oxygen and glucose deprivation; format: functional; summary of the method: as §2
Rattus norvegicus [10] = species: Rattus norvegicus; assay: Effect on anoxic depolarization in Wistar rat cerebral ischemia model assessed as delay in appearance treated before 15 mins of oxygen and glucose deprivation; format: functional; summary of the method: as §1
Rattus norvegicus [11] = species: Rattus norvegicus; assay: Effect on anoxic depolarization in Wistar rat cerebral ischemia model assessed as delay in appearance treated during oxygen and glucose deprivation; format: functional; summary of the method: as §1
Adenosine receptor A1 [12] = biological target: T4, Adenosine receptor A1 (Bos taurus, UniProt P28190); assay: Displacement of [3H]DPCPX from adenosine A1 receptor in bovine brain membrane
T4 sequence (P28190 whole entry): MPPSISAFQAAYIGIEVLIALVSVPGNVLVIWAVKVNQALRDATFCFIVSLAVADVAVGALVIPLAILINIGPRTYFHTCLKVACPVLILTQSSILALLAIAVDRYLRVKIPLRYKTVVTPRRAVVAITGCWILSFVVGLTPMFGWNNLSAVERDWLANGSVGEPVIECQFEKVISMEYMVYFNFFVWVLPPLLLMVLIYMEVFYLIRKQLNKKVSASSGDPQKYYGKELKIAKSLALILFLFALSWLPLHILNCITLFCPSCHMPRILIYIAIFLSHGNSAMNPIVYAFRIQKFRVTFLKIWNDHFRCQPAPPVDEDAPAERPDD

[13] = biological target: T5, Adenosine receptor A1 (Homo sapiens) (UniProt P30542); assay: Displacement of [3H]DPCPX from human cloned adenosine A1 receptor expressed in CHO cells at 10 uM
T5 sequence (whole entry): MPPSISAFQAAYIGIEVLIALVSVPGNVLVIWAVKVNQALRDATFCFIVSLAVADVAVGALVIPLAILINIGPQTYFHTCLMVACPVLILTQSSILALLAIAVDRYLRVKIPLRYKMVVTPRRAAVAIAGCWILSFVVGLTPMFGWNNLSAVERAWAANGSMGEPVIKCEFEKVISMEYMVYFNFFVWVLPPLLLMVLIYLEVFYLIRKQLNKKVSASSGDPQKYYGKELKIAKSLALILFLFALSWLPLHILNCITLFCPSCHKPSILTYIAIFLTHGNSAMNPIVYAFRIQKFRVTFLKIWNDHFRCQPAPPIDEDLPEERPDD

- Ki (Adenosine receptor A3 [1]): 5.5 nM
- Activity (Adenosine receptor A2a): 32%
- Activity (Bos taurus): 56%
- EC50 (Adenosine receptor A3 [2]): 12 nM
- Activity [3]: 5%
- Ki (Adenosine receptor A1 [4]): 132 nM
- Ki (Adenosine receptor A1 [12]): 36 nM
- Activity [13]: 36%
SMILES: CS(=O)(=O)N(c1nc2ccccc2n2c(=O)n(-c3ccccc3)nc12)S(C)(=O)=O
- Activity (Rattus norvegicus [5]): Active
- Activity (Rattus norvegicus [6]): Active
- Activity (Rattus norvegicus [7]): inactive
- Activity (Rattus norvegicus [8]): inactive
- Activity (Rattus norvegicus [9]): inactive
- Activity (Rattus norvegicus [10]): 9.3 min
- Activity (Rattus norvegicus [11]): 9.3 min
